This is an account of results in ChEMBL document CHEMBL1124366, “Synthesis and biological properties of N63-carboxamides of teicoplanin antibiotics. Structure-activity relationships” (J Med Chem, 1989).

Converted amounts (≈) assume the structure as drawn. Some results are limits rather than exact numbers.

Experiment [1] relates to Streptococcus pyogenes. In words: In vitro minimum inhibitory concentration against Streptococcus pyogenes C 203. Type of experiment: functional.
For experiment [2], the system named is Escherichia coli. In words: In vitro minimum inhibitory concentration against Escherichia coli SKF 12140. Type of experiment: functional.
Experiment [3] deals with Streptococcus pneumoniae. In words: In vitro minimum inhibitory concentration against Streptococcus pneumoniae UC41. Type of experiment: functional.
For experiment [4], the system named is Enterococcus faecalis. In words: In vitro minimum inhibitory concentration against Streptococcus faecalis ATCC 7080. Type of experiment: functional.
The test system of experiment [5] is Ac2-L-Lys-D-Ala-D-Ala peptide. In words: Association constant with Ac2-L-Lys-D-Ala-D-Ala. The method, boiled down: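 UV difference spectroscopy at 24 ± 2 °C in 4-cm unthermostated cells. Antibiotic was at 30 μM in 10% MeOH in sodium phosphate buffer, pH 9, and titrated with Ac2-L-Lys-D-Ala-D-Ala. ΔA was monitored at 294 nm. Ka was taken from the slope of a Scatchard plot.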

The test system of experiment [6] is Staphylococcus epidermidis. In words: In vitro minimum inhibitory concentration against Staphylococcus epidermis ATCC 12228. Type of experiment: functional.
In experiment [7] the test system is Staphylococcus aureus. In words: In vitro minimum inhibitory concentration against Staphylococcus aureus Tour. Type of experiment: functional.
Experiment [8] deals with Proteus vulgaris. In words: In vitro minimum inhibitory concentration against Proteus vulgaris X 19 ATCC 881. Type of experiment: functional.
The test system of experiment [9] is Pseudomonas aeruginosa. In words: In vitro minimum inhibitory concentration against Pseudomonas aeruginosa ATCC 10145. Type of experiment: functional.
Experiment [10] concerns Streptococcus pyogenes. In words: Subcutaneously administration into mice infected with Streptococcus pyogenes C 203. Type of experiment: functional. As to conditions: sc. In a few lines: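 Mice (five per treatment group, five groups) infected intraperitoneally with about 10⁵ cells of Strep. pyogenes C 203, about 100× the LD50. ED50 (mg/kg) was calculated from the percentage of mice surviving at each dose on day 7.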

The subject of experiment [11] is Staphylococcus haemolyticus. In words: In vitro minimum inhibitory concentration against Staphylococcus hemolyticus 602 cell line. Type of experiment: functional. The following applies: strain 602.

`CC(=O)NC1C(O[C@@H]2c3ccc(c(Cl)c3)Oc3cc4cc(c3O)Oc3ccc(cc3Cl)C[C@H]3NC(=O)[C@H](N)c5ccc(O)c(c5)Oc5cc(O)cc(c5)[C@H](NC3=O)C(=O)N[C@H]4C(=O)N[C@H]3C(=O)N[C@@H]2C(=O)N[C@H](C(=O)NCCN2CCOCC2)c2cc(O)cc(O)c2-c2cc3ccc2O)OC(CO)C(O)C1O` (stereo partly specified): the MIC in [1] was 0.5 µg/mL (≈ 0.33 µM); in experiment [2], more than 128 µg/mL; in [3], 1 µg/mL (≈ 0.66 µM); in experiment [4] it was 0.5 µg/mL (≈ 0.33 µM); in experiment [6] it was 0.12 µg/mL (≈ 0.0792 µM); in [7] it was 0.12 µg/mL (≈ 0.0792 µM). For the same molecule, in experiment [8], the MIC is more than 128 µg/mL. Besides, the Ka in experiment [5] was determined as 34000 M⁻¹.

As a reminder, the ED50 is the dose at which the effect has come halfway, by size or by number of responders. With `CN(C)CCCCNC(=O)[C@H]1NC(=O)[C@H]2NC(=O)[C@H](NC(=O)[C@@H]3NC(=O)[C@H]4NC(=O)[C@@H](Cc5ccc(c(Cl)c5)Oc5cc3cc(c5O)Oc3ccc(cc3Cl)[C@H]2O)NC(=O)[C@H](N)c2ccc(O)c(c2)Oc2cc(O)cc4c2)c2ccc(O)c(c2)-c2c(O)cc(O)cc21`, the MIC in experiment [9] amounted to 32 µg/mL (≈ 24.7 µM); in experiment [1], 0.06 µg/mL (≈ 0.0463 µM); in [2], 8 µg/mL (≈ 6.17 µM); in experiment [3], 0.12 µg/mL (≈ 0.0925 µM); in [11], 0.12 µg/mL (≈ 0.0925 µM); in experiment [4], 0.12 µg/mL (≈ 0.0925 µM). The MIC was determined as 0.06 µg/mL (≈ 0.0463 µM) in experiment [6], 0.06 µg/mL (≈ 0.0463 µM) in experiment [7] and 32 µg/mL (≈ 24.7 µM) in experiment [8]. Besides, the 50% effect level in experiment [10] (ED50) was put at a dose of 0.54 mg/kg.

In the case of `CC(=O)N[C@@H]1[C@H](O[C@@H]2c3ccc(c(Cl)c3)Oc3cc4cc(c3O)Oc3ccc(cc3Cl)C[C@H]3NC(=O)[C@H](N)c5ccc(O)c(c5)Oc5cc(O)cc(c5)[C@H](NC3=O)C(=O)N[C@H]4C(=O)N[C@H]3C(=O)N[C@@H]2C(=O)N[C@H](C(=O)O)c2cc(O)cc(O)c2-c2cc3ccc2O)O[C@@H](CO)[C@@H](O)[C@@H]1O`, the MIC was 0.5 µg/mL (≈ 0.357 µM) in experiment [1]; more than 128 µg/mL in experiment [2]; 1 µg/mL (≈ 0.713 µM) in experiment [3]; 1 µg/mL (≈ 0.713 µM) in experiment [4]; 0.12 µg/mL (≈ 0.0856 µM) in [6]; 0.5 µg/mL (≈ 0.357 µM) in [7]. In experiment [8], this molecule had an MIC of more than 128 µg/mL. Besides, it took a dose of 2.46 mg/kg to reach the 50% effect level in experiment [10] (ED50). The Ka in [5] was 32000 M⁻¹.

As for `NCCNC(=O)[C@H]1NC(=O)[C@H]2NC(=O)[C@H](NC(=O)[C@@H]3NC(=O)[C@H]4NC(=O)[C@@H](Cc5ccc(c(Cl)c5)Oc5cc3cc(c5O)Oc3ccc(cc3Cl)[C@H]2O)NC(=O)[C@H](N)c2ccc(O)c(c2)Oc2cc(O)cc4c2)c2ccc(O)c(c2)-c2c(O)cc(O)cc21`, the MIC in experiment [9] was determined as 16 µg/mL (≈ 12.9 µM); in experiment [1] it was 0.06 µg/mL (≈ 0.0483 µM); in experiment [2], 4 µg/mL (≈ 3.22 µM); in experiment [3] it was 0.12 µg/mL (≈ 0.0967 µM); in experiment [11], 0.12 µg/mL (≈ 0.0967 µM); in experiment [4] it was 0.12 µg/mL (≈ 0.0967 µM). In addition, the MIC in [6] worked out at 0.03 µg/mL (≈ 0.0242 µM); in experiment [7], 0.06 µg/mL (≈ 0.0483 µM); in experiment [8], 16 µg/mL (≈ 12.9 µM). In experiment [10], this molecule showed an ED50 of 1.25 mg/kg.

For the molecule `CCN1CCCC1CNC(=O)[C@H]1NC(=O)[C@H]2NC(=O)[C@H](NC(=O)[C@@H]3NC(=O)[C@H]4NC(=O)[C@@H](Cc5ccc(c(Cl)c5)Oc5cc3cc(c5O)Oc3ccc(cc3Cl)[C@H]2O)NC(=O)[C@H](N)c2ccc(O)c(c2)Oc2cc(O)cc4c2)c2ccc(O)c(c2)-c2c(O)cc(O)cc21` (stereo partly specified), the MIC in experiment [9] came out at 64 µg/mL (≈ 48.9 µM); in [1], 0.06 µg/mL (≈ 0.0458 µM); in experiment [2], 4 µg/mL (≈ 3.06 µM); in experiment [3], 0.06 µg/mL (≈ 0.0458 µM); in experiment [11], 0.12 µg/mL (≈ 0.0917 µM); in experiment [4], 0.12 µg/mL (≈ 0.0917 µM). In addition, the MIC was 0.06 µg/mL (≈ 0.0458 µM) in experiment [6], 0.06 µg/mL (≈ 0.0458 µM) in experiment [7] and 32 µg/mL (≈ 24.4 µM) in experiment [8]. Also, the ED50 in [10] came to 1.25 mg/kg.

In the case of `CC(=O)NC1C(O[C@@H]2c3ccc(c(Cl)c3)Oc3cc4cc(c3O)Oc3ccc(cc3Cl)C[C@H]3NC(=O)[C@H](N)c5ccc(O)c(c5)Oc5cc(O)cc(c5)[C@H](NC3=O)C(=O)N[C@H]4C(=O)N[C@H]3C(=O)N[C@@H]2C(=O)N[C@H](C(=O)NCCCN(C)C)c2cc(O)cc(O)c2-c2cc3ccc2O)OC(CO)C(O)C1O` (stereo partly specified), the MIC in experiment [1] was 0.12 µg/mL (≈ 0.0807 µM); in [2], 64 µg/mL (≈ 43.1 µM); in [3], 0.25 µg/mL (≈ 0.168 µM); in [4], 0.25 µg/mL (≈ 0.168 µM); in experiment [6], 0.06 µg/mL (≈ 0.0404 µM); in experiment [7], 0.12 µg/mL (≈ 0.0807 µM). This molecule showed an MIC in experiment [8] of more than 128 µg/mL. Moreover, the ED50 in experiment [10] was 2.2 mg/kg. In experiment [5], this molecule yielded a Ka of 54000 M⁻¹.
